According to ChEMBL document CHEMBL1811814, “Synthesis and evaluation of indole, pyrazole, chromone and pyrimidine based conjugates for tumor growth inhibitory activities--development of highly efficacious cytotoxic agents” (Eur J Med Chem, 2010):

Key:
Type in all cases: functional
SK-MEL-28 [1] = assay: Growth inhibition of human SK-MEL-28 cells; conditions: for CC50: read-out: LC50 (the source's name)
SN12C = assay: Growth inhibition of human SN12C cells; conditions: for CC50: read-out: LC50 (the source's name)
MCF7 = assay: Growth inhibition of human MCF7 cells; conditions: for CC50: read-out: LC50 (the source's name)
MOLT-4 = assay: Growth inhibition of human MOLT4 cells assessed tumor cell growth at 10^-5 M; design: scale not given: the % may be the effect or the level left
Summary of the method: (§1)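 NCI 60-human-tumor-cell-line panel screen. Each compound was tested at a single concentration of 10^-5 M, and percent growth of tumor cells was recorded for each cell line. Growth inhibition was expressed from these percent-growth values.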

EKVX = assay: Growth inhibition of human EKVX cells assessed tumor cell growth at 10^-5 M; design: scale not given: the % may be the effect or the level left; summary of the method: as §1
HCT-15 = assay: Growth inhibition of human HCT15 cells assessed tumor cell growth at 10^-5 M; design: scale not given: the % may be the effect or the level left; summary of the method: as §1
Malme-3M = assay: Growth inhibition of human MALME-3M cells assessed tumor cell growth at 10^-5 M; design: scale not given: the % may be the effect or the level left; summary of the method: as §1
SK-MEL-28 [2] = assay: Growth inhibition of human SK-MEL-28 cells assessed tumor cell growth at 10^-5 M; design: scale not given: the % may be the effect or the level left; summary of the method: as §1
UACC-257 = assay: Growth inhibition of human UACC257 cells assessed tumor cell growth at 10^-5 M; design: scale not given: the % may be the effect or the level left
Summary of the method: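 Single-dose screen at 10^-5 M across the 60 human tumor cell line panel, run to NCI standards. The value is the percent growth of each cell line in the presence of compound. Compounds active at this dose moved on to five-concentration testing (10^-4 to 10^-8 M).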

[3] = Growth inhibition of human Hs 578T cells assessed tumor cell growth at 10^-5 M; design: scale not given: the % may be the effect or the level left; summary of the method: as §1
BT-549 = assay: Growth inhibition of human BT549 cells assessed tumor cell growth at 10^-5 M; design: scale not given: the % may be the effect or the level left; summary of the method: as §1
K562 = assay: Growth inhibition of human K562 cells; conditions: for CC50: read-out: LC50 (the source's name)

O=C1/C(=C\c2coc3ccccc3c2=O)c2ccccc2N1c1c(Cl)cccc1Cl
GI50 (SK-MEL-28 [1]): 3.8 µM
CC50 (SK-MEL-28 [1]): > 100 µM
GI50 (SN12C): 3.3 µM
CC50 (SN12C): > 100 µM
GI50 (MCF7): 3.2 µM
CC50 (MCF7): > 100 µM
Activity (MOLT-4): 19.03%
Activity (EKVX): 33.14%
Activity (HCT-15): 24.69%
Activity (Malme-3M): 83.75%
Activity (SK-MEL-28 [2]): 47.32%
Activity (UACC-257): 61.22%
Activity [3]: 27.37%
Activity (BT-549): 41.11%
GI50 (K562): 2 µM
CC50 (K562): > 100 µM

O=C1Nc2ccccc2/C1=C/c1cn(C(=O)c2c(Cl)cccc2Cl)c2ccccc12
GI50 (SN12C): 3.9 µM
CC50 (SN12C): 70.7 µM
Activity (MOLT-4): 43.9%
Activity (EKVX): 81.4%
Activity (HCT-15): 30.9%
Activity (Malme-3M): 116.7%
Activity (SK-MEL-28 [2]): 81.4%
Activity (UACC-257): 79.1%
Activity [3]: 64.6%
Activity (BT-549): 51.7%
GI50 (K562): 3.1 µM
CC50 (K562): > 100 µM

CC1=NN(c2cccc(Cl)c2)C(=O)/C1=C\C=C\c1ccccc1
GI50 (SK-MEL-28 [1]): 2 µM
CC50 (SK-MEL-28 [1]): 8.9 µM
GI50 (SN12C): 2.4 µM
CC50 (SN12C): > 100 µM
GI50 (MCF7): 1.1 µM
CC50 (MCF7): > 100 µM
Activity (MOLT-4): 28.39%
Activity (EKVX): 87.07%
Activity (HCT-15): 5%
Activity (Malme-3M): 115.91%
Activity (SK-MEL-28 [2]): -76.48%
Activity (UACC-257): 63.3%
Activity [3]: 132.74%
Activity (BT-549): 78.36%
GI50 (K562): 2.8 µM
CC50 (K562): > 100 µM

CC1=NN(c2cccc(Cl)c2)C(=O)/C1=C\c1c(O)ccc2ccccc12
GI50 (SN12C): > 100 µM
CC50 (SN12C): > 100 µM
Activity (MOLT-4): 44.19%
Activity (EKVX): 51.27%
Activity (HCT-15): 49.94%
Activity (Malme-3M): 58.97%
Activity (SK-MEL-28 [2]): 35.25%
Activity (UACC-257): 79.99%
Activity [3]: 82.15%
Activity (BT-549): 90.21%
GI50 (K562): 44.6 µM
CC50 (K562): > 100 µM

O=C1/C(=C\c2ccccn2)c2ccccc2N1c1c(Cl)cccc1Cl
GI50 (SN12C): 2.2 µM
CC50 (SN12C): 58.8 µM
Activity (MOLT-4): 3.8%
Activity (EKVX): 27.21%
Activity (HCT-15): 12.58%
Activity (Malme-3M): 67.26%
Activity (SK-MEL-28 [2]): -10.05%
Activity (UACC-257): 59.3%
Activity [3]: 22.94%
Activity (BT-549): -17.72%
GI50 (K562): 3.9 µM
CC50 (K562): > 100 µM
